According to ChEMBL document CHEMBL1139851, “Synthesis and SAR of [1,2,4]triazolo[1,5-a]pyrimidines, a class of anticancer agents with a unique mechanism of tubulin inhibition” (J Med Chem, 2007):
Activity calls are given as the source filed them. The rule behind the calls is not given here.

How the values were obtained:
COLO 205 = test: Cytotoxicity against COLO205 cells; format: cell-based; settings: Homo sapiens
Method in brief: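 MTS cytotoxicity assay in COLO 205 cells. Trypsinized cells were plated at 1000/well and preincubated about 24 h at 37 °C in 5% CO2. Compounds were added as nine serial 2-fold DMSO dilutions, final top concentration typically 5 µM, and cells were cultured 3 days. Absorbance was normalized to a time-0 plate. IC50 was read from a 10-concentration dose-response curve run in triplicate.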

U-87MG ATCC [1] = test: Antitumor activity against U87-MG cells xenografted in orally dosed athymic nu/nu mouse; format: functional, organism-based; settings: Homo sapiens
Method in brief: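 U87-MG flank xenografts (1 × 10⁶ cells, subcutaneous) were grown in female athymic nu/nu mice and staged at 80-120 mg. Compound was given by oral gavage on days 0 and 7 after staging. Controls received Klucel vehicle […], with nine animals per group. Tumor volume was (length × width²)/2, tested by one-sided Student's t-test.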

U-87MG ATCC [2] = test: Antitumor activity against U87-MG cells xenografted in iv dosed athymic nu/nu mouse; format: functional, organism-based; settings: Homo sapiens
Method in brief: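 Female athymic nu/nu mice received 1 × 10⁶ U87-MG cells subcutaneously in the flank. Once tumors reached 80-120 mg they were randomized into groups of 5-10. Compound was given iv in Klucel or 0.9% saline; controls got vehicle alone. Tumor volume was (length × width²)/2, compared with vehicle by one-sided Student's t-test, p ≤ 0.05.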

KB [3] = test: Antiproliferative activity against KB cells expressing MDR1; format: functional, cell-based; settings: Homo sapiens
Method in brief: (§1)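 KB, KB 8.5 and KB V1 lines differ in P-gp (MDR1) level. Growth-inhibition IC50 was taken from a dose-response curve at 10 concentrations in duplicate.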

[4] = Antiproliferative activity against KB8.5 cells expressing MDR1; format: functional, cell-based; settings: Homo sapiens; method in brief: as §1
[5] = Antiproliferative activity against KBV1 cells expressing MDR1; format: functional, cell-based; settings: Homo sapiens, KB-V1; method in brief: as §1
KB [6] = test: Ratio of IC50 for KB8.5 cells to IC50 for KB cells; format: functional, Homo sapiens
Method in brief: (§2)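 Resistance ratio is IC50 on KB 8.5 or KB V1 cells divided by IC50 on parental KB cells, each from 10-concentration duplicate dose-response curves.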

[7] = Ratio of IC50 for KBV1 cells to IC50 for KB cells; format: functional, Homo sapiens; method in brief: as §2
HeLa [8] = test: Induction of apoptosis in HeLa cells assessed as effect on sub-G1 population; format: functional, cell-based; settings: Homo sapiens
HeLa [9] = test: Induction of apoptosis in HeLa cells assessed as increase in sub-G1 population at 1 uM; format: functional, cell-based; settings: Homo sapiens
[10] = Metabolic stability in mouse liver microsomes; format: ADME, Microsome
[11] = Metabolic stability in rat liver microsomes; format: ADME, Microsome
[12] = Solubility in water at pH 6.74; format: physicochemical
[13] = Solubility in water at pH 5.48; format: physicochemical
[14] = Volume of distribution in rat; format: ADME, organism-based; settings: in vivo, read-out: Vdss
[15] = Clearance in rat; format: ADME, organism-based; settings: in vivo
[16] = Half life in rat; format: ADME, organism-based; settings: in vivo
[17] = Oral bioavailability in rat; format: ADME, organism-based; settings: in vivo
A549 = test: Antitumor activity against A549 cells xenografted in athymic nu/nu mouse after iv administration; format: functional, organism-based
Method in brief: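 Female athymic nu/nu mice were implanted subcutaneously in the flank with 1 × 10⁷ A549 cells. Animals were staged at about 300 (mm³/mg), then randomized into groups of 5-10. Dosing was iv on days 0, 7, 14 and 21, in Klucel or 0.9% saline; controls got vehicle. Tumor volume was (length × width²)/2. Analysis used a one-sided Student's t-test, p ≤ 0.05.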

Tubulin (Homo sapiens) [18] = target: T1, Tubulin (Homo sapiens) (UniProt P68371+Q9H4B7+P0DPH7+P68366+Q13509+Q71U36+P04350+Q3ZCM7+P07437+P68363+Q9BQE3+Q6PEY2+Q13885+Q9BVA1+Q9BUF5); test: Induction of MAP-rich tubulin polymerization at 2.7 uM; format: protein-complex assay
Tubulin (Homo sapiens) [19] = target: T1, Tubulin (Homo sapiens); test: Displacement of [3H]vinblastine from tubulin; format: protein-complex assay
Tubulin (Homo sapiens) [20] = target: T1, Tubulin (Homo sapiens); test: Displacement of [3H]colchicine from tubulin; format: protein-complex assay
Homo sapiens = species: Homo sapiens; test: Displacement of [3H]paclitaxel from microtubules
Tubulin (Homo sapiens) [21] = target: T1, Tubulin (Homo sapiens); test: Induction of tubulin polymerization in absence of GTP; format: protein-complex assay
HeLa [22] = test: Induction of apoptosis in HeLa cells assessed as increase in sub-G1 population at 35 nM; format: functional, cell-based; settings: Homo sapiens
HeLa [23] = test: Mitotic block in HeLa cells assessed as increase in G2/M peak by flow cytometry at >35 nM; format: functional, cell-based; settings: Homo sapiens

## CCCCOc1cc(F)c(-c2c(Cl)nc3ncnn3c2N[C@@H](C)C(F)(F)F)c(F)c1
COLO 205
  IC50: 1900 nM

## Fc1cc(F)c(-c2c(Cl)nc3ncnn3c2NCC(F)(F)F)c(F)c1
COLO 205
  IC50: 372 nM

## C[C@H](Nc1c(-c2c(F)cc(OCCN3CCOCC3)cc2F)c(Cl)nc2ncnn12)C(F)(F)F
COLO 205
  IC50: 245 nM

## C[C@H](Nc1c(-c2c(F)cc(OCCCN3CCC3)cc2F)c(Cl)nc2ncnn12)C(F)(F)F
COLO 205
  IC50: 326 nM

## C[C@H](Nc1c(-c2c(F)cc(CCCCN(C)C)cc2F)c(Cl)nc2ncnn12)C(F)(F)F
COLO 205
  IC50: 665 nM

## CCOCCCOc1cc(F)c(-c2c(Cl)nc3ncnn3c2N[C@@H](C)C(F)(F)F)c(F)c1
COLO 205
  IC50: 269 nM

## C[C@H](Nc1c(-c2c(F)cc(OCCCN3CCOCC3)cc2F)c(Cl)nc2ncnn12)C(F)(F)F
COLO 205
  IC50: 51 nM
U-87MG ATCC [1]
  Activity: Active
U-87MG ATCC [2]
  Activity: Active

## C[C@@H](Nc1c(-c2c(F)cc(F)cc2F)c(Cl)nc2ncnn12)C(F)(F)F
COLO 205
  IC50: 705 nM

## C[C@H](Nc1c(-c2ccc(OCCCN(C)C)cc2F)c(Cl)nc2ncnn12)C(F)(F)F
COLO 205
  IC50: 262 nM

## CN(C)CCCOc1cc(F)c(-c2c(Cl)nc3ncnn3c2NCC(F)(F)F)c(F)c1.Cl
COLO 205
  IC50: 53 nM
KB [3]
  IC50: 18.7 nM
[4]
  IC50: 38 nM
[5]
  IC50: 263 nM
KB [6]
  Ratio IC50: 2
[7]
  Ratio IC50: 14
U-87MG ATCC [1]
  Activity: Active
U-87MG ATCC [2]
  Activity: Active

## C[C@H](Nc1c(-c2c(F)cc(OCCCN(C)C)cc2F)c(Cl)nc2ncnn12)C(F)(F)F.Cl
COLO 205
  IC50: 56 nM
KB [3]
  IC50: 18.7 nM
[4]
  IC50: 33 nM
[5]
  IC50: 114 nM
KB [6]
  Ratio IC50: 1.8
[7]
  Ratio IC50: 6.1
U-87MG ATCC [1]
  Activity: Active
U-87MG ATCC [2]
  Activity: Active

## C[C@H](Nc1c(-c2c(F)ccc(F)c2F)c(Cl)nc2ncnn12)C(F)(F)F
COLO 205
  IC50: 183 nM

## COc1cc2c(c(OC)c1OC)-c1ccc(OC)c(=O)cc1[C@@H](NC(C)=O)CC2
HeLa [8]
  Activity: inactive

## C[C@H](Nc1c(-c2c(F)cc(N(C)CCCN(C)C)cc2F)c(Cl)nc2ncnn12)C(F)(F)F
COLO 205
  IC50: 1670 nM

## CCN(C)CCCOc1cc(F)c(-c2c(Cl)nc3ncnn3c2N[C@@H](C)C(F)(F)F)c(F)c1
COLO 205
  IC50: 48 nM

## C[C@H](Nc1c(-c2c(F)cc(F)cc2F)c(Br)nc2ncnn12)C(F)(F)F
COLO 205
  IC50: 232 nM

## C[C@H](Nc1c(-c2ccc(F)cc2F)c(Cl)nc2ncnn12)C(F)(F)F
COLO 205
  IC50: 953 nM

## C[C@H](Nc1c(-c2c(F)cc(OCCCCO)cc2F)c(Cl)nc2ncnn12)C(F)(F)F
COLO 205
  IC50: 151 nM
KB [3]
  IC50: 42 nM
[4]
  IC50: 70 nM
[5]
  IC50: 67 nM
KB [6]
  Ratio IC50: 1.6
[7]
  Ratio IC50: 1.6

## CC(=O)O[C@@]12CO[C@@H]1C[C@H](O)[C@@]1(C)C(=O)[C@H](O)C3=C(C)[C@@H](OC(=O)[C@H](O)[C@@H](NC(=O)OC(C)(C)C)c4ccccc4)C[C@@](O)([C@@H](OC(=O)c4ccccc4)[C@H]21)C3(C)C
HeLa [9]
  Activity: Active

## C[C@H](Nc1c(-c2c(F)cc(OCCCO)cc2F)c(Cl)nc2ncnn12)C(F)(F)F
COLO 205
  IC50: 67 nM

## C[C@H](Nc1c(-c2c(F)cc(F)cc2F)c(Cl)nc2ncnn12)C(F)(F)F
COLO 205
  IC50: 267 nM

## C[C@H](Nc1c(-c2c(F)cc(OCCCN)cc2F)c(Cl)nc2ncnn12)C(F)(F)F
COLO 205
  IC50: 452 nM

## C[C@H](Nc1c(-c2c(F)cc(OCCN(C)C)cc2F)c(Cl)nc2ncnn12)C(F)(F)F
COLO 205
  IC50: 581 nM

## C[C@H](Nc1c(-c2c(F)cc(OCCO)cc2F)c(Cl)nc2ncnn12)C(F)(F)F
COLO 205
  IC50: 422 nM

## C[C@H](Nc1c(-c2c(F)ccc(OCCCCN(C)C)c2F)c(Cl)nc2ncnn12)C(F)(F)F
COLO 205
  IC50: 433 nM

## CNCCCOc1cc(F)c(-c2c(Cl)nc3ncnn3c2N[C@@H](C)C(F)(F)F)c(F)c1.Cl
COLO 205
  IC50: 31 nM
KB [3]
  IC50: 23 nM
[4]
  IC50: 67 nM
[5]
  IC50: 953 nM
KB [6]
  Ratio IC50: 2.9
[7]
  Ratio IC50: 41.5
[10]
  half-life: 7.22 h
[11]
  half-life: 1.47 h
[12]
  solubility: 890 µg/mL
[13]
  solubility: 7990 µg/mL
[14]
  Vd: 14 L/kg
[15]
  clearance: 14 mL/min/kg
[16]
  half-life: 13 h
[17]
  bioavailability: 61%
A549
  Tumour inhibition: Active
U-87MG ATCC [1]
  Activity: Active
U-87MG ATCC [2]
  Activity: Active
Tubulin (Homo sapiens) [18]
  Activity: Active
Tubulin (Homo sapiens) [19]
  Activity: Active
Tubulin (Homo sapiens) [20]
  Activity: inactive
Homo sapiens
  Activity: inactive
Tubulin (Homo sapiens) [21]
  Activity: Active
HeLa [22]
  Activity: Active
HeLa [23]
  Activity: Active

## CC[C@]1(O)C[C@H]2CN(CCc3c([nH]c4ccccc34)[C@@](C(=O)OC)(c3cc4c(cc3OC)N(C=O)[C@H]3[C@@](O)(C(=O)OC)[C@H](OC(C)=O)[C@]5(CC)C=CCN6CC[C@]43[C@@H]65)C2)C1 [VINCRISTINE]
[4]
  IC50: 58 nM
KB [6]
  Ratio IC50: 26
HeLa [8]
  Activity: inactive

## C[C@H](Nc1c(-c2c(F)cc(SCCCN(C)C)cc2F)c(Cl)nc2ncnn12)C(F)(F)F
COLO 205
  IC50: 192 nM

## C[C@H](Nc1c(-c2c(F)cc(OCCCCN(C)C)cc2F)c(Cl)nc2ncnn12)C(F)(F)F
COLO 205
  IC50: 276 nM

## C[C@H](Nc1c(-c2c(F)ccc(OCCN(C)C)c2F)c(Cl)nc2ncnn12)C(F)(F)F
COLO 205
  IC50: 1570 nM

## C[C@H](Nc1c(-c2c(F)cc(OCCCN3CCCCC3)cc2F)c(Cl)nc2ncnn12)C(F)(F)F
COLO 205
  IC50: 113 nM

## C[C@H](Nc1c(-c2c(F)cc(OCCCCCO)cc2F)c(Cl)nc2ncnn12)C(F)(F)F
COLO 205
  IC50: 214 nM

## C[C@H](Nc1c(-c2c(F)cc(OCCCN3CCCC3)cc2F)c(Cl)nc2ncnn12)C(F)(F)F
COLO 205
  IC50: 44 nM
U-87MG ATCC [1]
  Activity: Active
U-87MG ATCC [2]
  Activity: Active

## C[C@H](Nc1c(-c2c(F)ccc(OCCCN(C)C)c2F)c(Cl)nc2ncnn12)C(F)(F)F
COLO 205
  IC50: 785 nM

## C[C@H](Nc1c(-c2c(F)cc(NCCCN(C)C)cc2F)c(Cl)nc2ncnn12)C(F)(F)F
COLO 205
  IC50: 719 nM

## C[C@H](Nc1c(-c2c(F)cc(OCCCN(C)C)cc2F)c(Br)nc2ncnn12)C(F)(F)F
COLO 205
  IC50: 96 nM
